Measured values pooled from the literature.
Protocols differ between the studies behind these lines. pEC50, pIC50: −log10 of the molar value.
Organism: Plasmodium falciparum
Observed: parasite growth
Technique: SYBR Green

SMILES | strain | tested at | time | notes | endpoint | value
COCC(=O)N1CCC[C@H](C(=O)NCc2nc(-c3ccccc3)cs2)C1 | DD2 | – | – | blood stage | pEC50 | 7.16
Cn1cc2c3c1C(=O)C(N)=CC3=NCC2 | W2 | – | – | blood stage | pIC50 | 5.24
CCCCCNC[C@@H](O)c1cc(Cl)cc2c1-c1ccc(Cl)cc1C2 | W2 | – | 48 h | drug-resistant strain, blood stage | pIC50 | 8.07
C[C@@H]1CC[C@H]2[C@@H](C)C(=O)O[C@@H]3O[C@@]4(C)CC[C@@H]1[C@]32OO4 | DD2 | – | – | drug-resistant strain, blood stage | pIC50 | 7.12
COCC(=O)N1CCC[C@H](C(=O)NCc2nc(-c3ccc(C#N)cc3)cs2)C1 | DD2 | – | – | blood stage | pEC50 | 7.74
C[N+]1=C2C=C(N/C=C/c3ccc(O)cc3)C(=O)c3[nH]cc(c32)CC1 | DD2 | – | – | blood stage | pIC50 | 6.30
CCN(CC)CCCC(C)Nc1ccnc2cc(Cl)ccc12 (centres unmarked) | DD2 | – | 96 h | drug-resistant strain, blood stage | pIC50 | 7.12
CCCCCCCNCC(O)c1cc(Cl)cc2c1-c1ccc(Cl)cc1C2 (racemic) | W2 | – | 48 h | drug-resistant strain, blood stage | pIC50 | 7.73
O=Cc1cn(Cc2cn(-c3ccnc4cc(Cl)ccc34)nn2)c2ccccc12 | 3D7 | 5 µM | – | blood stage | inhibition | -4.99%
CCOCC(=O)N1CCC[C@H](C(=O)NCc2nc(-c3ccc(C#N)cc3)cs2)C1 | DD2 | – | – | blood stage | pEC50 | 8.21
CCCCCCNCC(O)c1cc(Cl)cc2c1-c1ccc(Cl)cc1C2 (racemic) | W2 | – | 48 h | drug-resistant strain, blood stage | pIC50 | 8.22
CC(C)C[C@@H](C=O)NC(=O)[C@H](CC(C)C)NC(=O)[C@H](CC(C)C)NC(=O)OCc1ccccc1 | DD2 | – | – | blood stage | pEC50 | 7.16
COc1ccc(C2CC3=C(C(=O)O2)C(c2ccccc2Cl)C(C(=O)OC(C)(C)C)=C(C)N3)cc1OC (mixture of isomers) | 3D7 | – | 72 h | blood stage | pEC50 | < 4.89
O[C@H](CNCCN1CCN(C(c2ccccc2)c2ccccc2)CC1)c1cc(Cl)cc2c1-c1ccc(Cl)cc1C2 | W2 | – | 48 h | drug-resistant strain, blood stage | pIC50 | 7.89
O=C1C=C2NCCc3c[nH]c(c32)C1=O | 3D7 | – | – | blood stage | pIC50 | 4.53
CCN(CC)CCCC(C)Nc1ccnc2cc(Cl)ccc12 (centres unmarked) | DD2 | – | – | drug-resistant strain, blood stage | pIC50 | 6.07
C[N+]1=C2C=C(NCCc3ccc(O)cc3)C(=O)c3[nH]cc(c32)CC1 | W2 | – | – | blood stage | pIC50 | 7.49
CC(C)C[C@H](NC(=O)[C@H](Cc1ccccc1)NC(=O)c1cnccn1)B(O)O | DD2 | – | – | blood stage | pEC50 | 7.39
C[N+]1=C2C=C(N)C(=O)c3[nH]cc(c32)CC1 | 3D7 | – | – | blood stage | pIC50 | 6.71
O[C@H](CN[C@H](COCC1CC1)Cc1ccccc1)c1cc(Cl)cc2c1-c1ccc(Cl)cc1C2 | W2 | – | 48 h | drug-resistant strain, blood stage | pIC50 | 8.55
